Assay results taken from ChEMBL document CHEMBL1153829, “Exploiting chemical libraries, structure, and genomics in the search for kinase inhibitors” (Science, 1998).
The source made the active and inactive calls. The calls are words filed in the database; no cut-off is given here.

Legend:
Saccharomyces cerevisiae [1] = test: Induction of ALD4 gene expression in delta snq2, delta pdr5 and delta erg6 knock out yeast YRP1 at 25 µM after 2 hrs by high-density oligonucleotide array; format: functional, organism-based; settings: 25 M
In short: (§1)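 Drug-sensitized S. cerevisiae cultures grown to late logarithmic phase, then exposed to 25 μM inhibitor for 2 h. Polyadenylated mRNA isolated, converted to biotin-labeled cRNA and hybridized to a set of four high-density arrays carrying more than 260,000 25-nucleotide oligomers. Transcripts scored as changed when they shifted more than twofold in triplicate hybridizations for each of two independent experiments.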

Saccharomyces cerevisiae [2] = test: Effect on TFS1 gene expression in delta snq2, delta pdr5 and delta erg6 knock out yeast YRP1 assessed as change in mRNA level at 25 µM after 2 hrs by high-density oligonucleotide array; format: functional, organism-based; in short: as §1
Saccharomyces cerevisiae [3] = test: Upregulation of GSC2 gene expression in delta snq2, delta pdr5 and delta erg6 knock out yeast YRP1 at 25 µM after 2 hrs by high-density oligonucleotide array; format: functional, organism-based; settings: 25 M
In short: (§2)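 Drug-sensitized yeast strain grown to late logarithmic phase, then exposed to 25 μM inhibitor for 2 h. Polyadenylated mRNA was isolated and converted to biotin-labeled cRNA, which was hybridized to a set of four arrays carrying over 260,000 25-nucleotide oligomers. Transcripts changing more than twofold were scored, from triplicate hybridizations in each of two independent experiments.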

Saccharomyces cerevisiae [4] = test: Increase in UB14 mRNA level in delta snq2, delta pdr5 and delta erg6 knock out yeast YRP1 at 25 µM after 2 hrs by high-density oligonucleotide array; format: functional, organism-based; in short: as §1
Saccharomyces cerevisiae [5] = test: Induction of YPR184W gene expression in delta snq2, delta pdr5 and delta erg6 knock out yeast YRP1 at 25 µM after 2 hrs by high-density oligonucleotide array; format: functional, organism-based; in short: as §2
Saccharomyces cerevisiae [6] = test: Effect on YDR281C gene expression in delta snq2, delta pdr5 and delta erg6 knock out yeast YRP1 bearing cdc28-4 mutant allele assessed as change in mRNA level at 25 µM after 2 hrs by high-density oligonucleotide array; format: functional, organism-based
Nucleic Acid = test: Induction of condensation of DNA; format: nucleic-acid assay
[7] = Induction of microtubule […]
Saccharomyces cerevisiae [8] = test: Growth inhibition of delta snq2, delta pdr5 and delta erg6 knock out yeast YRP1 after 2 hrs; format: functional

Row | Activity (Nucleic Acid) | Activity [7] | Structure (SMILES) | Activity (Saccharomyces cerevisiae [1]) | Activity (Saccharomyces cerevisiae [2]) | Activity (Saccharomyces cerevisiae [3]) | Activity (Saccharomyces cerevisiae [4]) | Activity (Saccharomyces cerevisiae [5]) | Activity (Saccharomyces cerevisiae [6]) | GI50 (Saccharomyces cerevisiae [8])
1 |  |  | CN1CC[C@H](c2c(O)cc(O)c3c(=O)cc(-c4ccccc4Cl)oc23)[C@H](O)C1 [ALVOCIDIB] | Active | Active | Active | Active | Active | Active | 
2 | Active | Active | CC(C)n1cnc2/c(=N/c3cccc(Cl)c3)nc(NCCO)[nH]c21 | Active | Active | Active | Active | Active | Active | 30 µM
